Assay results as given in ChEMBL document CHEMBL5149988, “Structure-Based Design of Selective Salt-Inducible Kinase Inhibitors” (J Med Chem, 2021).

Assay: Metabolic stability in Sprague-Dawley rat liver microsomes assessed as parent compound remaining incubated for 1 hrs by HPLC analysis
Format: ADME, Microsome
Conditions: read-out: Stability
In short: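 Rat (Sprague-Dawley) activated liver microsome mix; compound incubated at 37 °C and sampled at 0, 15, 30 and 60 min. Unmetabolized parent quantified by HPLC.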

- remaining at 1 h: > 90%
SMILES: CNc1ncc2cc(-c3ccc(-c4ncccc4F)cc3Cl)c(=O)n(C[C@H]3OC[C@H](N)CO3)c2n1
